According to ChEMBL document CHEMBL1287747, “Highly active antimycobacterial derivatives of benzoxazine” (2010):
In brackets after ≈: the same amount, converted by molar mass.

Tests used:
Assay type in all cases: functional
[1] = tested on: Mycobacterium tuberculosis; test: Antimycobacterial activity against Mycobacterium tuberculosis CNCTC My 331/88 after 14 days by microdilution method; details: CNCTC My 331/88, 336 h
Summary of the method: (§1)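 Strains from the Czech National Collection of Type Cultures, tested by dilution micromethod in Šula semisynthetic medium. Incubated at 37 °C and read at 14 and 21 days. MIC is the lowest concentration inhibiting growth.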

Mycobacterium avium [2] = test: Antimycobacterial activity against Mycobacterium avium CNCTC My 330/88 after 14 days by microdilution method; details: CNCTC My 330/88, 336 h; summary of the method: as §1
Mycobacterium kansasii [3] = test: Antimycobacterial activity against Mycobacterium kansasii CNCTC My 235/80 after 21 days by microdilution method; details: CNCTC My 235/80, 504 h; summary of the method: as §1
Mycobacterium kansasii [4] = test: Antimycobacterial activity against Mycobacterium kansasii CNCTC My 235/80 after 14 days by microdilution method; details: CNCTC My 235/80, 336 h; summary of the method: as §1
[5] = tested on: Mycobacterium tuberculosis; test: Antimycobacterial activity against Mycobacterium tuberculosis CNCTC My 331/88 after 21 days by microdilution method; details: CNCTC My 331/88, 504 h; summary of the method: as §1
Mycobacterium kansasii [6] = test: Antimycobacterial activity against Mycobacterium kansasii 6509/96 after 14 days by microdilution method; details: 6509/96, 336 h
Summary of the method: (§2)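 Clinical isolate that, unlike the standard strain, is not isoniazid-resistant. Tested by dilution micromethod in Šula semisynthetic medium, with compounds added in DMSO at final 1000 down to 0.25 µmol/L in twofold steps. Löwenstein-Jensen plate used as inoculum sterility and growth control. Incubated at 37 °C and read at 14 and 21 days. MIC is the lowest concentration inhibiting growth.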

Mycobacterium kansasii [7] = test: Antimycobacterial activity against Mycobacterium kansasii 6509/96 after 21 days by microdilution method; details: 6509/96, 504 h; summary of the method: as §2
Mycobacterium avium [8] = test: Antimycobacterial activity against Mycobacterium avium CNCTC My 330/88 after 21 days by microdilution method; details: CNCTC My 330/88, 504 h; summary of the method: as §1

Row | Structure (SMILES) | MIC [1] | MIC (Mycobacterium avium [2]) | MIC (Mycobacterium kansasii [3]) | MIC (Mycobacterium kansasii [4]) | MIC [5] | MIC (Mycobacterium kansasii [6]) | MIC (Mycobacterium kansasii [7]) | MIC (Mycobacterium avium [8])
1 | CCC(C)c1ccc(-n2c(=O)oc3cc(Cl)ccc3c2=O)cc1 (configuration not stated) | 4 µM (≈ 1.32 µg/mL) | 8 µM (≈ 2.64 µg/mL) | 8 µM (≈ 2.64 µg/mL) | 8 µM (≈ 2.64 µg/mL) | 4 µM (≈ 1.32 µg/mL) | 8 µM (≈ 2.64 µg/mL) | 8 µM (≈ 2.64 µg/mL) | 8 µM (≈ 2.64 µg/mL)
2 | CC(C)(C)c1ccc(-n2c(=O)oc3cc(Cl)ccc3c2=O)cc1 | 4 µM (≈ 1.32 µg/mL) | 4 µM (≈ 1.32 µg/mL) | 16 µM (≈ 5.28 µg/mL) | 8 µM (≈ 2.64 µg/mL) | 4 µM (≈ 1.32 µg/mL) | 8 µM (≈ 2.64 µg/mL) | 8 µM (≈ 2.64 µg/mL) | 8 µM (≈ 2.64 µg/mL)
3 | CC(C)c1ccc(-n2c(=O)oc3cc(Cl)ccc3c2=S)cc1 | 0.5 µM (≈ 0.166 µg/mL) | 8 µM (≈ 2.65 µg/mL) | 8 µM (≈ 2.65 µg/mL) | 8 µM (≈ 2.65 µg/mL) | 1 µM (≈ 0.332 µg/mL) | 4 µM (≈ 1.33 µg/mL) | 8 µM (≈ 2.65 µg/mL) | 8 µM (≈ 2.65 µg/mL)
4 | CCC(C)c1ccc(-n2c(=O)oc3ccc(Cl)cc3c2=S)cc1 (configuration not stated) | 0.5 µM (≈ 0.173 µg/mL) | 32 µM (≈ 11.1 µg/mL) | 8 µM (≈ 2.77 µg/mL) | 8 µM (≈ 2.77 µg/mL) | 1 µM (≈ 0.346 µg/mL) | 4 µM (≈ 1.38 µg/mL) | 8 µM (≈ 2.77 µg/mL) | 32 µM (≈ 11.1 µg/mL)
5 | CCC(C)c1ccc(-n2c(=O)oc3cc(Cl)ccc3c2=S)cc1 (configuration not stated) | 1 µM (≈ 0.346 µg/mL) | 8 µM (≈ 2.77 µg/mL) | 8 µM (≈ 2.77 µg/mL) | 4 µM (≈ 1.38 µg/mL) | 2 µM (≈ 0.692 µg/mL) | 1 µM (≈ 0.346 µg/mL) | 2 µM (≈ 0.692 µg/mL) | 8 µM (≈ 2.77 µg/mL)
6 | CCCCc1ccc(-n2c(=O)oc3ccc(Cl)cc3c2=S)cc1 | 1 µM (≈ 0.346 µg/mL) | 8 µM (≈ 2.77 µg/mL) | 16 µM (≈ 5.53 µg/mL) | 8 µM (≈ 2.77 µg/mL) | 2 µM (≈ 0.692 µg/mL) | 4 µM (≈ 1.38 µg/mL) | 4 µM (≈ 1.38 µg/mL) | 16 µM (≈ 5.53 µg/mL)
7 | CC(C)(C)c1ccc(-n2c(=O)oc3cc(Cl)ccc3c2=S)cc1 | 2 µM (≈ 0.692 µg/mL) | 4 µM (≈ 1.38 µg/mL) | 8 µM (≈ 2.77 µg/mL) | 4 µM (≈ 1.38 µg/mL) | 2 µM (≈ 0.692 µg/mL) | 2 µM (≈ 0.692 µg/mL) | 4 µM (≈ 1.38 µg/mL) | 8 µM (≈ 2.77 µg/mL)
8 | CCc1ccc(-n2c(=S)oc3ccc(Br)cc3c2=S)cc1 | 1 µM (≈ 0.378 µg/mL) | 62.5 µM (≈ 23.6 µg/mL) | 16 µM (≈ 6.05 µg/mL) | 8 µM (≈ 3.03 µg/mL) | 2 µM (≈ 0.757 µg/mL) | 4 µM (≈ 1.51 µg/mL) | 8 µM (≈ 3.03 µg/mL) | 62.5 µM (≈ 23.6 µg/mL)
9 | CCc1ccc(-n2c(=S)oc3ccc(Cl)cc3c2=S)cc1 | 0.5 µM (≈ 0.167 µg/mL) | 8 µM (≈ 2.67 µg/mL) | 8 µM (≈ 2.67 µg/mL) | 8 µM (≈ 2.67 µg/mL) | 0.5 µM (≈ 0.167 µg/mL) | 4 µM (≈ 1.34 µg/mL) | 6 µM (≈ 2 µg/mL) | 16 µM (≈ 5.34 µg/mL)
10 | CCc1ccc(-n2c(=S)oc3cc(Cl)ccc3c2=S)cc1 | 0.5 µM (≈ 0.167 µg/mL) | 4 µM (≈ 1.34 µg/mL) | 16 µM (≈ 5.34 µg/mL) | 8 µM (≈ 2.67 µg/mL) | 0.5 µM (≈ 0.167 µg/mL) | 8 µM (≈ 2.67 µg/mL) | 16 µM (≈ 5.34 µg/mL) | 8 µM (≈ 2.67 µg/mL)
11 | CC(C)c1ccc(-n2c(=S)oc3ccc(Br)cc3c2=S)cc1 | 0.5 µM (≈ 0.196 µg/mL) | 8 µM (≈ 3.14 µg/mL) | 62.5 µM (≈ 24.5 µg/mL) | 32 µM (≈ 12.6 µg/mL) | 1 µM (≈ 0.392 µg/mL) | 4 µM (≈ 1.57 µg/mL) | 8 µM (≈ 3.14 µg/mL) | 16 µM (≈ 6.28 µg/mL)
12 | CC(C)c1ccc(-n2c(=S)oc3ccc(Cl)cc3c2=S)cc1 | 0.5 µM (≈ 0.174 µg/mL) | 32 µM (≈ 11.1 µg/mL) | 16 µM (≈ 5.57 µg/mL) | 8 µM (≈ 2.78 µg/mL) | 1 µM (≈ 0.348 µg/mL) | 1 µM (≈ 0.348 µg/mL) | 2 µM (≈ 0.696 µg/mL) | 125 µM (≈ 43.5 µg/mL)
13 | CC(C)c1ccc(-n2c(=S)oc3cc(Cl)ccc3c2=S)cc1 | 0.5 µM (≈ 0.174 µg/mL) | 8 µM (≈ 2.78 µg/mL) | 8 µM (≈ 2.78 µg/mL) | 4 µM (≈ 1.39 µg/mL) | 1 µM (≈ 0.348 µg/mL) | 4 µM (≈ 1.39 µg/mL) | 4 µM (≈ 1.39 µg/mL) | 8 µM (≈ 2.78 µg/mL)
14 | NNC(=O)c1ccncc1 [ISONIAZID] | 0.5 µM (≈ 0.0686 µg/mL) | > 250 µM | > 250 µM | > 250 µM | 0.5 µM (≈ 0.0686 µg/mL) | 8 µM (≈ 1.1 µg/mL) | 8 µM (≈ 1.1 µg/mL) | > 250 µM
